Bioassay records from PubChem BioAssay.
Most compounds without a hit are left out; they make up all but 1.7% or so of the library.
STEP block – STEP (human) phosphatase inhibition; recombinant STEP, OMFP fluorogenic substrate, fluorescence; inhibition, % at 20 µM; actives 0.25% (n = 360,000); P54829; AID 588621;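 active means inhibition at 20 µM, scaled per plate between control wells, above about 37%, limit read from the data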
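System: STEP phosphatase, cell-free reaction; Buffer or medium: Bis-Tris pH 6.0 buffer with DTT, detergent; Incubation: 20 min at room temperature, dark; Measured by: fluorescence, 480/540 nm.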
SUMO1 PPI mod – modulators of human SUMO1-mediated protein-protein interactions. P63165. inhibition, % at 20 µM. actives 0.33% (n = 360,000). SUMO1 binding to a labelled peptide, TR-FRET, 1 h; in the data active means inhibition above about 37%
Target sequence (P63165 whole entry, looked up): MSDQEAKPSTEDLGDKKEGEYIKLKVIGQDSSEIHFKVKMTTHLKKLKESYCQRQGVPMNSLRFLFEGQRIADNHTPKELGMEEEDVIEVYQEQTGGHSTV
Scp-1 inhibitor – Scp-1 (human) phosphatase inhibition; inhibition, % at 20 µM; Recombinant Scp1, phosphopeptide, malachite green phosphate absorbance; actives 0.88% (n = 340,000); Q9GZU7;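 active means inhibition above about 50% at 20 µM, limit read from the data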
Target sequence (Q9GZU7 76-261 limits assumed): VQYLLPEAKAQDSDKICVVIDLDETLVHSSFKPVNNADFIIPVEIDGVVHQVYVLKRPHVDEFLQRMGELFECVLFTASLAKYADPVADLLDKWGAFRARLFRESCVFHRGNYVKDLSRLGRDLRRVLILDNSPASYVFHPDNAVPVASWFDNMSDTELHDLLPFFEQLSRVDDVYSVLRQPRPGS
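Incubation: 45 min enzyme reaction at room temperature / System: truncated SCP-1 phosphatase (76-261aa) / Reagent: Phospho 17-mer peptide substrate / Buffer or medium: Acidic Tris acetate buffer with magnesium and detergent / Signal: absorbance at 630 nm / Doses: one concentration, 20 µM, with 1.0% DMSO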
LMPTP block – LMPTP (human) inhibition; P24666; recombinant LMPTP-A, OMFP fluorogenic substrate, fluorescence intensity; inhibition, % at 20 µM; actives 0.22% (n = 360,000);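 active means compounds that cut the enzyme signal by at least half of the control window in the single-dose screen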
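Test system: LMPTP-A phosphatase enzyme. Amount: LMPTP-A at 0.625 nM final in the reaction. Reagent: OMFP substrate, 400 µM final. Times: 50 min at room temperature. Signal: endpoint fluorescence intensity from OMFP dephosphorylation. Read-out basis: % inhibition. Benchmarks: no-enzyme and uninhibited controls.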
DNMT1 block – DNMT1 (human) enzyme inhibition. DNMT1 molecular beacon, Hinp1I cleavage, fluorescence. inhibition (reported as % activation of signal), % at 10 µM. actives 0.83% (n = 360,000). AID 588458; in the data active means inhibition above about 50%
Scp-1 conf – Scp-1 (human) inhibition, single-dose confirmed; shares compounds with Scp-1 inhibitor; recombinant SCP-1 catalytic domain, phosphate release, malachite green absorbance; inhibition, % at 20 µM; actives 61% (n = 2,500); AID 540281
MG interference – counter-screen for Scp-1 inhibitors: colorimetric interference. shares compounds with Scp-1 inhibitor. Colorimetric interference counterscreen, malachite green absorbance 630 nm. apparent inhibition (interference), % at 20 µM. 2,500 tested, under 10 active. AID 540313;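 further: compounds added after enzyme reaction finished so only phosphate colour detection is probed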
Scp1 DSF – validation of human Scp-1 inhibitors by thermal shift binding; shares compounds with Scp-1 inhibitor; Recombinant SCP1, Sypro Orange thermal shift Tm; thermal shift relative to vanadate control, % at 40 µM; actives 25% (n = 1,500);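 active means substances whose mean melting-temperature shift, as a percentage of the reference inhibitor's shift, reaches about 5.3%, limit read from the data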
A number is an active result.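 How the source made its calls, unless noted: active means inhibition of at least 30% at 20 µM; inactive means the rest.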

Screening CCOc1cc(C2C3=C(CC(C)(C)CC3=O)N(CCOC)C3=C2C(=O)CC(C)(C)C3)ccc1OC returned STEP block inactive, SUMO1 PPI mod inactive, Scp-1 inhibitor 54, LMPTP block inactive, DNMT1 block inactive, Scp-1 conf inactive and MG interference inactive.
`CC1CCc2c(sc(NC(=O)c3ccc(Cn4cc([N+](=O)[O-])cn4)o3)c2C#N)C1` (stereo unspecified) gave STEP block inactive, SUMO1 PPI mod inactive, Scp-1 inhibitor 71.3, LMPTP block inactive, DNMT1 block inactive, Scp-1 conf 61.0, MG interference inactive and Scp1 DSF 6.4.
Screening Cc1cc(Br)ccc1NC(=O)CN(C)C(=O)Cn1c(=O)cnc2ccccc21 returned STEP block inactive, SUMO1 PPI mod inactive, Scp-1 inhibitor 96.4, LMPTP block inactive, DNMT1 block inactive, Scp-1 conf 88.6, MG interference inactive and Scp1 DSF inactive.
`COc1ccc(CCC2=NCCN2C(CC(C)C)c2nc3ccccc3[nH]2)cc1` (stereo unspecified) gave STEP block inactive, SUMO1 PPI mod inactive, LMPTP block inactive and DNMT1 block inactive.
For CCc1ccccc1NC(=O)c1cccc(NC(=O)/C=C/c2ccco2)c1 the results were STEP block inactive, SUMO1 PPI mod inactive, Scp-1 inhibitor inactive, LMPTP block inactive and DNMT1 block inactive.
Screening O=C(C[C@H]1C[C@H](C(=O)N2CCCCC2)[C@@]2(CCc3ccccc3)c3[nH]c4cc(-c5ccco5)ccc4c3CCN2C1=O)NCc1cccc(C(F)(F)F)c1 returned STEP block inactive, SUMO1 PPI mod inactive, Scp-1 inhibitor inactive, LMPTP block inactive and DNMT1 block inactive.
Screening CCc1ccc(NC(=O)C2CCN(S(=O)(=O)c3c(C)noc3C)CC2)cc1 returned STEP block inactive, SUMO1 PPI mod inactive, Scp-1 inhibitor inactive, LMPTP block inactive and DNMT1 block inactive.
`Cc1cccc(C(=O)Oc2ccc(/C=N/NC(=O)Cc3ccc([N+](=O)[O-])cc3)cc2)c1` gave STEP block inactive, SUMO1 PPI mod inactive, Scp-1 inhibitor 52, LMPTP block inactive, DNMT1 block inactive, Scp-1 conf 36, MG interference inactive and Scp1 DSF inactive.
CCCCCCn1c(=O)n2n(c1=O)C[C@]1(OC(=O)NC3CC3)CN(S(=O)(=O)c3ccc(C)cc3)C[C@]1(O)C2 was read as STEP block inactive, SUMO1 PPI mod inactive, LMPTP block inactive and DNMT1 block inactive.
For CCCCNC(=O)[C@]1(C)CCC[C@@]2(C)C3CC[C@@]4(C)C[C@]3(CCC21)CC4=O (stereo partly specified) the results were STEP block inactive, SUMO1 PPI mod inactive, Scp-1 inhibitor inactive, LMPTP block inactive and DNMT1 block inactive.
O=C(O)CSc1c2c(nc3cc(C(=O)Nc4ccc(F)c(Cl)c4)ccc13)CCCC2 was read as STEP block inactive, SUMO1 PPI mod inactive, Scp-1 inhibitor 52.0, LMPTP block inactive, DNMT1 block inactive, Scp-1 conf 82.8, MG interference inactive and Scp1 DSF inactive.
O=C(Nc1ccc2ncccc2c1)c1ccccc1Cl was read as STEP block inactive, SUMO1 PPI mod inactive, Scp-1 inhibitor 56.7, LMPTP block inactive, DNMT1 block inactive, Scp-1 conf inactive and MG interference inactive.
For COc1ccc(CCCc2nnc(SCC(=O)Nc3ccc(C)c(C)c3)o2)cc1 the results were STEP block inactive, SUMO1 PPI mod inactive, Scp-1 inhibitor 89.6, LMPTP block inactive, DNMT1 block inactive, Scp-1 conf inactive and MG interference inactive.
